Data as given in ChEMBL document CHEMBL4007484, “Pharmacokinetic optimitzation of CCG-203971: Novel inhibitors of the Rho/MRTF/SRF transcriptional pathway as potential antifibrotic therapeutics for systemic scleroderma” (Bioorg Med Chem Lett, 2017).

How the values were obtained:
[1] = Inhibition of Rho/MRTF/SRF pathway (unknown origin) expressed in HEK293T cells assessed as reduction in Galpha12-stimulated MRTF-selective SRE.L promoter-driven luciferase activity after overnight incubation by luminescence assay; format: cell-based, Homo sapiens
Summary of the method: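 Signal was stimulated with Gα12 and luciferase activity was read. IC50 in μM is the mean of n ≥ 3.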

[2] = system: Liver; assay: Half life in CD-1 mouse liver microsomes at 1 uM in presence of NADPH by LC-MS/MS analysis; format: ADME, microsome
Summary of the method: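 Half-life measured by incubation in mouse liver microsomes.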

[3] = organism: Homo sapiens; assay: Inhibition of Rho/MRTF/SRF pathway in human primary dermal fibroblasts assessed as inhibition of TGF-beta-stimulated ACTA2 gene expression by measuring ACTA2 mRNA level at 10 uM after 24 hrs by qRT-PCR method relative to control; set-up: scale not given: the % may be the effect or the level left
Summary of the method: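 Primary human dermal fibroblasts stimulated with TGF-β and treated with compound at 10 μM for 24 h. ACTA2 mRNA was measured by qPCR and expressed as percent of control, mean of n=3.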

[4] = Thermodynamic aqueous solubility of the compound in water by nitrogen detection method; format: physicochemical; settings: buffer
Summary of the method: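 Thermodynamic solubility in water, reported in μg/mL.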

[5] = system: Liver; assay: Drug metabolism in CD-1 mouse liver microsomes assessed as 5,5-difluoro-1-(3-(furan-2-yl)benzoyl)piperidine-3-carboxylic acid formation at 20 uM after 3 mins in presence of NADPH by LC-MS/MS analysis; format: ADME, microsome; settings: 0.05 h
[6] = AUC (0 to 7 hrs) in CD-1 mouse at 10 mg/kg, ip administered as single dose by LC-MS/MS analysis; format: ADME, organism-based; set-up: dose 10 mg/kg, time < 7 hr, route intraperitoneal; settings: in vivo
Summary of the method: (§1)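 Mice dosed once, by intraperitoneal injection at 10 mg/kg or by oral gavage at 20 mg/kg. AUC is estimated from the plasma concentration curve over 0–7 h and is expressed as hr.ng/mL.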

[7] = system: Liver; assay: Drug level in CD-1 mouse liver microsomes treated with CCG-222740 at 20 uM after 3 mins in presence of NADPH by LC-MS/MS analysis; format: ADME, microsome; settings: 0.05 h
[8] = system: Mus musculus; assay: Antifibrotic activity in C57BL/6 mouse bleomycin-induced dermal fibrosis model assessed as inhibition of dermal thickness at 50 mg/kg, po qd for 2 weeks by Masson's trichrome staining based microscopic method relative to control; format: functional; settings: C57BL/6, po, 336 h
Summary of the method: (§2)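 Three groups of mice (n=8) dosed daily for 14 days. The groups were: intracutaneous PBS; intracutaneous bleomycin plus vehicle by oral gavage; intracutaneous bleomycin plus test compound at 50 mg/kg by oral gavage. Read-outs were dermal thickness and skin hydroxyproline content. Each is given as the reduction of the bleomycin-induced increase.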

[9] = Plasma concentration in CD-1 mouse at 10 mg/kg, ip or 20 mg/kg, po administered via gavage as single dose measured at 7 hrs post dose by LC-MS/MS analysis; format: ADME, organism-based
Summary of the method: (§3)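 Plasma concentration in μM after a single dose in mice (IP 10 mg/kg or PO gavage 20 mg/kg), sampled at 0.5 h and at 7 h post-dose.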

[10] = Plasma concentration in CD-1 mouse at 10 mg/kg, ip or 20 mg/kg, po administered via gavage as single dose measured at 0.5 hrs post dose by LC-MS/MS analysis; format: ADME, organism-based; summary of the method: as §3
[11] = AUC (0 to 7 hrs) in CD-1 mouse at 20 mg/kg, po administered via gavage as single dose by LC-MS/MS analysis; format: ADME, organism-based; set-up: time < 7 hr, dose 20 mg/kg, route oral; settings: in vivo; summary of the method: as §1
[12] = system: Mus musculus; assay: Antifibrotic activity in C57BL/6 mouse bleomycin-induced dermal fibrosis model assessed as inhibition ofhydroxyproline content at 50 mg/kg, po qd for 2 weeks relative to control; format: functional; settings: C57BL/6, po, 336 h; summary of the method: as §2
[13] = system: Liver; assay: Drug metabolism in CD-1 mouse liver microsomes assessed as oxidative metabolism at 20 uM after 3 mins in presence of NADPH by LC-MS/MS analysis; format: ADME, microsome; settings: 0.05 h

SMILES | IC50 [1] [nM] | t1/2 [2] [min] | further results
CC(=O)NC1CC(C(=O)Nc2ccc(Cl)cc2)CN(C(=O)c2cccc(-c3ccco3)c2)C1 (configuration not stated) | 5000 | – | –
O=C(Nc1ccc(Cl)cc1)C1CN(C(=O)c2cccc(-c3ccco3)c2)CCO1 (configuration not stated) | 3100 | – | –
O=C(Nc1ccc(Cl)cc1)C1CCCN(C(=O)c2cccc(-c3cn[nH]c3)c2)C1 (configuration not stated) | 3000 | 5.6 | Activity [3]: 73%
O=C(Nc1ccc(Cl)cc1)C1CCCN(C(=O)c2cc(-c3ccco3)on2)C1 (configuration not stated) | 6800 | – | –
COC(=O)N1CCN(C(=O)c2cccc(-c3ccco3)c2)CC1C(=O)Nc1ccc(Cl)cc1 (configuration not stated) | 2700 | – | –
O=C(Nc1ccc(Cl)cc1)C1CN(C(=O)c2cccc(-n3cccn3)c2)CC(F)(F)C1 (configuration not stated) | 680 | 4.8 | Therm_solubility [4]: 23 µg/mL; Activity [3]: 140%
O=C(Nc1ccc(Cl)cc1)C1CN(C(=O)c2cc(-c3ccco3)ccn2)CC(F)(F)C1 (configuration not stated) | 7100 | 2.5 | –
O=C(Nc1ccc(Cl)cc1)C1CCCN(C(=O)c2cncc(-c3ccco3)c2)C1 (configuration not stated) | 2900 | < 3 | –
COC(=O)NC1CC(C(=O)Nc2ccc(Cl)cc2)CN(C(=O)c2cccc(-c3ccco3)c2)C1 (configuration not stated) | 5000 | – | –
O=C(Nc1ccc(Cl)cc1)C1CCCN(C(=O)c2cccc(-n3cccn3)c2)C1 (configuration not stated) | 2900 | 1.7 | –
O=C(Nc1ccc(Cl)cc1)C1CCCN(C(=O)c2cc(-c3ccco3)ncn2)C1 (configuration not stated) | 15300 | – | –
O=C(Nc1ccc(Cl)cc1)C1CN(C(=O)c2cccc(-c3ccco3)c2)CC(F)(F)C1 (configuration not stated) | 600 | 4.9 | Therm_solubility [4]: 2.3 µg/mL; Drug metabolism [5]: Metabolite_Detected; AUC(0-t) at 7 h [6]: 9200 ng·h/mL; Activity [3]: 9.3%
O=C(Nc1ccc(Cl)cc1)C1CN(C(=O)c2cccc(-c3cn[nH]c3)c2)CC(F)(F)C1 (configuration not stated) | 4500 | 13 | –
O=C(Nc1ccc(Cl)cc1)C1CN(C(=O)c2cccc(-c3cncnc3)c2)CC(F)(F)C1 (configuration not stated) | 3200 | – | –
O=C(O)C1CN(C(=O)c2cccc(-c3ccco3)c2)CC(F)(F)C1 (configuration not stated) | – | – | Drug metabolism [7]: Metabolite_Detected
O=C(Nc1ccc(Cl)cc1)C1CCCN(C(=O)c2cccc(-n3ccnc3)c2)C1 (configuration not stated) | 5200 | – | –
O=C(Nc1ccc(Cl)cc1)C1CN(C(=O)c2cncc(-c3ccncc3)c2)CC(F)(F)C1 (configuration not stated) | 1200 | 7.7 | Therm_solubility [4]: 62 µg/mL; Activity [3]: 190%
O=C(c1cccc(-c2ccco2)c1)N1CCCC(COc2ccc(Cl)cc2)C1 (configuration not stated) | 810 | 1.8 | –
CN(C(=O)C1CCCN(C(=O)c2cccc(-c3ccco3)c2)C1)c1ccc(Cl)cc1 (configuration not stated) | 8600 | – | –
O=C(Nc1ccc(Cl)cc1)C1CCCN(C(=O)c2cccc(-c3cc[nH]n3)c2)C1 (configuration not stated) | 920 | 3.4 | –

SMILES | IC50 [1] [nM] | t1/2 [2] [min] | further results
O=C(Nc1ccc(Cl)cc1)C1CCCN(C(=O)c2cc(-c3ccco3)[nH]n2)C1 (configuration not stated) | 5300 | – | –
O=C(Nc1ccc(Cl)cc1)C1CN(C(=O)c2cccc(-c3ccncc3)c2)CC(F)(F)C1 (configuration not stated) | 550 | 7.8 | inhibition in vivo at 50 mg/kg [8]: 55%; Therm_solubility [4]: 23.1 µg/mL; concentration at 7 h [9]: 2.4 µM; concentration at 0.5 h [10]: 14.4 µM; AUC(0-t) at 7 h [6]: 15300 ng·h/mL; Activity [3]: 31%; AUC(0-t) at 7 h [11]: 33700 ng·h/mL; inhibition in vivo at 50 mg/kg [12]: 62%
O=C(Nc1ccc(Cl)cc1)C1CN(C(=O)c2cccc(-c3ccccn3)c2)CC(F)(F)C1 (configuration not stated) | 1000 | 9.5 | Therm_solubility [4]: 3.9 µg/mL; Activity [3]: 37%
CC1(C(=O)Nc2ccc(Cl)cc2)CCCN(C(=O)c2cccc(-c3ccco3)c2)C1 (configuration not stated) | 550 | 0.84 | –
O=C(Nc1ccc(Cl)cc1)C1CCCN(C(=O)c2cccc(-c3ccco3)c2)C1 (configuration not stated) | 640 | 1.6 | Therm_solubility [4]: 13.4 µg/mL; Drug metabolism [13]: Metabolite_Detected; AUC(0-t) at 7 h [6]: 1200 ng·h/mL; Activity [3]: 37%
CC(=O)N1CCN(C(=O)c2cccc(-c3ccco3)c2)CC1C(=O)Nc1ccc(Cl)cc1 (configuration not stated) | 21000 | – | –
O=C(Nc1ccc(Cl)cc1)C1CN(C(=O)c2cccc(-c3cccnc3)c2)CC(F)(F)C1 (configuration not stated) | 900 | < 3 | –
O=C(NC1CCCN(C(=O)c2cccc(-c3ccco3)c2)C1)c1ccc(Cl)cc1 (configuration not stated) | 4900 | – | –
O=C(Nc1ccc(Cl)cc1)C1CN(C(=O)c2cncc(-c3ccco3)c2)CC(F)(F)C1 (configuration not stated) | 3500 | 3 | –
O=C(Nc1ccc(Cl)cc1)C1CCCN(C(=O)c2cc(-c3ccco3)ccn2)C1 (configuration not stated) | 1900 | < 3 | –
O=C(Nc1ccc(Cl)cc1)C1CCCN(C(=O)c2cnc(-c3ccco3)s2)C1 (configuration not stated) | 5800 | – | –
CN(C)C1CC(C(=O)Nc2ccc(Cl)cc2)CN(C(=O)c2cccc(-c3ccco3)c2)C1 (configuration not stated) | 5800 | 3.3 | –
Cn1cncc1-c1cccc(C(=O)N2CC(C(=O)Nc3ccc(Cl)cc3)CC(F)(F)C2)c1 (configuration not stated) | 370 | 16 | Therm_solubility [4]: 14.9 µg/mL; Activity [3]: 110%
O=C(Nc1ccc(Cl)cc1)C1CN(C(=O)c2cccc(-c3ncc[nH]3)c2)CC(F)(F)C1 (configuration not stated) | 5500 | – | –
O=C(c1cccc(-c2ccco2)c1)N1CCCC(F)(C(=O)Nc2ccc(Cl)cc2)C1 (configuration not stated) | 800 | 2.8 | –
C=C1CC(C(=O)Nc2ccc(Cl)cc2)CN(C(=O)c2cccc(-c3ccco3)c2)C1 (configuration not stated) | 98 | 1.4 | Activity [3]: 9.5%
O=C(Nc1ccc(Cl)cc1)C1CN(C(=O)c2cc(F)cc(-c3ccncc3)c2)CC(F)(F)C1 (configuration not stated) | 530 | 6.9 | Therm_solubility [4]: 9.8 µg/mL; concentration at 7 h [9]: 1.3 µM; concentration at 0.5 h [10]: 13.2 µM; AUC(0-t) at 7 h [6]: 26700 ng·h/mL; Activity [3]: 14%; AUC(0-t) at 7 h [11]: 36400 ng·h/mL
O=C(Nc1ccc(Cl)cc1)C1CN(C(=O)c2cccc(-c3ncccn3)c2)CC(F)(F)C1 (configuration not stated) | 3000 | 11.9 | Therm_solubility [4]: 75.4 µg/mL; Activity [3]: 65%
O=C(Nc1ccc(Cl)cc1)C1CCCN(C(=O)c2csc(-c3ccco3)n2)C1 (configuration not stated) | 6200 | – | –
O=C1CC(C(=O)Nc2ccc(Cl)cc2)CN(C(=O)c2cccc(-c3ccco3)c2)C1 (configuration not stated) | 3900 | – | –
